In ChEMBL document CHEMBL1147862, “Studies on synthesis and pharmacological activities of 3,6-disubstituted-1,2,4-triazolo[3,4-b]-1,3,4-thiadiazoles and their dihydro analogues” (2007):

Assays:
Assay type in all cases: functional
[1] = system: Mus musculus; experiment: Analgesic activity in Swiss mouse assessed as increase in reaction time at 20 mg/kg, po after 30 mins by Eddy's hot plate technique
Method in brief: (§1)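 Swiss mice of either sex, 25–35 g, placed one at a time on a hot plate held at 55 °C. End point is paw licking or jumping, whichever comes first, with a 15 s cut-off to avoid paw injury. Reaction time is recorded and reported as percent increase in reaction time.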

[2] = system: Mus musculus; experiment: Analgesic activity in Swiss mouse assessed as increase in reaction time at 20 mg/kg, po after 60 mins by Eddy's hot plate technique; method in brief: as §1
[3] = system: Mus musculus; experiment: Analgesic activity in Swiss mouse assessed as increase in reaction time at 20 mg/kg, po after 90 mins by Eddy's hot plate technique; method in brief: as §1
[4] = system: Candida albicans; experiment: Antifungal activity against Candida albicans at 10 ug/ml by paper disc method; conditions: read-out: IZ
[5] = system: Candida albicans; experiment: Antifungal activity against Candida albicans at 20 ug/ml by paper disc method; conditions: read-out: IZ
[6] = system: Candida albicans; experiment: Antifungal activity against Candida albicans at 30 ug/ml by paper disc method; conditions: read-out: IZ
[7] = system: Aspergillus niger; experiment: Antifungal activity against Aspergillus niger at 10 ug/ml by paper disc method; conditions: read-out: IZ
[8] = system: Aspergillus niger; experiment: Antifungal activity against Aspergillus niger at 20 ug/ml by paper disc method; conditions: read-out: IZ
[9] = system: Aspergillus niger; experiment: Antifungal activity against Aspergillus niger at 30 ug/ml by paper disc method; conditions: read-out: IZ
[10] = system: Escherichia coli; experiment: Antibacterial activity against Escherichia coli at 10 ug/ml by agar plate diffusion technique; conditions: read-out: IZ
[11] = system: Escherichia coli; experiment: Antibacterial activity against Escherichia coli at 20 ug/ml by agar plate diffusion technique; conditions: read-out: IZ
[12] = system: Escherichia coli; experiment: Antibacterial activity against Escherichia coli at 30 ug/ml by agar plate diffusion technique; conditions: read-out: IZ
[13] = system: Pseudomonas aeruginosa; experiment: Antibacterial activity against Pseudomonas aeruginosa at 10 ug/ml by agar plate diffusion technique; conditions: read-out: IZ
[14] = system: Pseudomonas aeruginosa; experiment: Antibacterial activity against Pseudomonas aeruginosa at 20 ug/ml by agar plate diffusion technique; conditions: read-out: IZ
[15] = system: Pseudomonas aeruginosa; experiment: Antibacterial activity against Pseudomonas aeruginosa at 30 ug/ml by agar plate diffusion technique; conditions: read-out: IZ
[16] = system: Bacillus subtilis; experiment: Antibacterial activity against Bacillus subtilis at 10 ug/ml by agar plate diffusion technique; conditions: read-out: IZ
[17] = system: Bacillus subtilis; experiment: Antibacterial activity against Bacillus subtilis at 20 ug/ml by agar plate diffusion technique; conditions: read-out: IZ
[18] = system: Bacillus subtilis; experiment: Antibacterial activity against Bacillus subtilis at 30 ug/ml by agar plate diffusion technique; conditions: read-out: IZ
[19] = system: Staphylococcus aureus; experiment: Antibacterial activity against Staphylococcus aureus at 10 ug/ml by agar plate diffusion technique; conditions: read-out: IZ
[20] = system: Staphylococcus aureus; experiment: Antibacterial activity against Staphylococcus aureus at 20 ug/ml by agar plate diffusion technique; conditions: read-out: IZ
[21] = system: Staphylococcus aureus; experiment: Antibacterial activity against Staphylococcus aureus at 30 ug/ml by agar plate diffusion technique; conditions: read-out: IZ
[22] = system: Rattus norvegicus; experiment: Antiinflammatory activity in Wistar Albino rat assessed as inhibition of carrageenan-induced paw oedema at 20 mg/kg after 1 hr relative to control
Method in brief: (§2)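 Wistar albino rats, 150–200 g, six per group, dosed orally with a 20 mg/kg suspension; control gets 0.1 ml 1% gum acacia. After 30 min, 0.1 ml 1% carrageenan in saline is injected subplantar into the right hind paw. Paw volume is read by plethysmograph at 0–4 h. Inhibition = 100(1 − Vtest/Vcontrol) on mean volume increase.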

[23] = system: Rattus norvegicus; experiment: Antiinflammatory activity in Wistar Albino rat assessed as inhibition of carrageenan-induced paw oedema at 20 mg/kg after 2 hrs relative to control; method in brief: as §2
[24] = system: Rattus norvegicus; experiment: Antiinflammatory activity in Wistar Albino rat assessed as inhibition of carrageenan-induced paw oedema at 20 mg/kg after 3 hrs relative to control; method in brief: as §2
[25] = system: Rattus norvegicus; experiment: Antiinflammatory activity in Wistar Albino rat assessed as inhibition of carrageenan-induced paw oedema at 20 mg/kg after 4 hrs relative to control; method in brief: as §2

Row | SMILES | Activity [1] | Activity [2] | Activity [3] | zone of inhibition at 10 µg/mL [4] | zone of inhibition at 20 µg/mL [5] | zone of inhibition at 30 µg/mL [6] | zone of inhibition at 10 µg/mL [7] | zone of inhibition at 20 µg/mL [8] | zone of inhibition at 30 µg/mL [9] | zone of inhibition at 10 µg/mL [10] | zone of inhibition at 20 µg/mL [11] | zone of inhibition at 30 µg/mL [12] | zone of inhibition at 10 µg/mL [13] | zone of inhibition at 20 µg/mL [14] | zone of inhibition at 30 µg/mL [15] | zone of inhibition at 10 µg/mL [16] | zone of inhibition at 20 µg/mL [17] | zone of inhibition at 30 µg/mL [18] | zone of inhibition at 10 µg/mL [19] | zone of inhibition at 20 µg/mL [20] | also measured
1 | COc1ccc(Cc2nnc3sc(-c4ccnc(Cl)c4)nn23)cc1OC | 6.24% | 12.55% | 23.89% | 6.82 mm | 12.9 mm | 19.4 mm | 7.23 mm | 13 mm | 18.4 mm | 6.72 mm | 12.8 mm | 19.7 mm | 6.93 mm | 12.2 mm | 19.4 mm | 7.19 mm | 13.9 mm | 18.9 mm | 7.05 mm | 13.6 mm | zone of inhibition at 30 µg/mL [21]: 18.1 mm; inhibition in vivo at 20 mg/kg [22]: 11.2%; inhibition in vivo at 20 mg/kg [23]: 13.2%; inhibition in vivo at 20 mg/kg [24]: 22.5%; inhibition in vivo at 20 mg/kg [25]: 24.2%
2 | COc1ccc(Cc2nnc3sc(-c4cc(C)nc5ccccc45)nn23)cc1OC | 5.96% | 11.05% | 20.14% | 5.48 mm | 12 mm | 17.5 mm | 6.25 mm | 13 mm | 16.7 mm | 5.25 mm | 8.8 mm | 16 mm | 5.26 mm | 10.1 mm | 16.1 mm | 6.29 mm | 10.2 mm | 16.1 mm | 6.72 mm | 11.7 mm | zone of inhibition at 30 µg/mL [21]: 16.6 mm; inhibition in vivo at 20 mg/kg [22]: 10.2%; inhibition in vivo at 20 mg/kg [23]: 13.2%; inhibition in vivo at 20 mg/kg [24]: 21.2%; inhibition in vivo at 20 mg/kg [25]: 24.9%
3 | COc1ccc(Cc2nnc3sc(-c4ccnc(F)c4)nn23)cc1OC | 2.83% | 10.3% | 22.66% | 8.14 mm | 14.8 mm | 21.7 mm | 7.14 mm | 12.4 mm | 21 mm | 7.96 mm | 14.4 mm | 19.3 mm | 8.21 mm | 14.9 mm | 19.3 mm | 7.64 mm | 14.4 mm | 19.3 mm | 7.1 mm | 13.8 mm | zone of inhibition at 30 µg/mL [21]: 19.2 mm; inhibition in vivo at 20 mg/kg [22]: 11.1%; inhibition in vivo at 20 mg/kg [23]: 14.3%; inhibition in vivo at 20 mg/kg [24]: 16.7%; inhibition in vivo at 20 mg/kg [25]: 21.5%
4 | COc1ccc(Cl)c(-c2nnc3sc(-c4cc(C)nc5ccccc45)nn23)c1 | 7.6% | 12.65% | 21.06% | 6.18 mm | 13.8 mm | 18.8 mm | 5.62 mm | 12.6 mm | 18.5 mm | 5.16 mm | 9.12 mm | 16.7 mm | 5.31 mm | 10.3 mm | 16.1 mm | 7.06 mm | 11.1 mm | 16.4 mm | 6.89 mm | 12.1 mm | zone of inhibition at 30 µg/mL [21]: 16.1 mm; inhibition in vivo at 20 mg/kg [22]: 8.68%; inhibition in vivo at 20 mg/kg [23]: 20.2%; inhibition in vivo at 20 mg/kg [24]: 24.1%; inhibition in vivo at 20 mg/kg [25]: 27.4%
5 | COc1ccc(Cl)c(-c2nnc3sc(Cc4c[nH]c5ccccc45)nn23)c1 | 19.48% | 28.32% | 34.24% | 5.86 mm | 9.48 mm | 12.5 mm | 5.1 mm | 10.1 mm | 12.9 mm | 4.78 mm | 8.12 mm | 12.4 mm | 4.12 mm | 8.16 mm | 12.2 mm | 4.33 mm | 7.6 mm | 12.3 mm | 4.8 mm | 7.59 mm | zone of inhibition at 30 µg/mL [21]: 12.6 mm; inhibition in vivo at 20 mg/kg [22]: 8.8%; inhibition in vivo at 20 mg/kg [23]: 16.5%; inhibition in vivo at 20 mg/kg [24]: 21.4%; inhibition in vivo at 20 mg/kg [25]: 34.7%
